Screening results as filed in PubChem BioAssay.
TRPC6 act: mouse TRPC6 channel activators, primary screen, cell-based, HEK293, membrane potential dye; B-score at 10 µM; AID 2550, 2010; HEK293-TRPC6 membrane potential dye fluorescence; hits give high values; hit rate 0.13% among 310,000; Short transient receptor potential channel 6 (Mus musculus), Q61143;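 active means B-score of the integrated fluorescence ratio above library mean plus 3 SD, and starting fluorescence ratio within library mean plus 5 SD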;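 further: higher score means more depolarization so channel activation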
TRPC4 inh: inhibitors of mouse TRPC4 channel, primary screen, Fluo4 calcium, HEK293 TRPC4beta/mu-opioid cells; DAMGO-evoked Fluo4 calcium flux; hits give low values; hit rate 0.39% among 300,000; AID 2247, 2010; Short transient receptor potential channel 4 (Mus musculus), Q9QUQ5; B-score at 10 µM;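 active means B-score over 3 SD under the library average, no early fluorescence shift, positive overall ratio signal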
Target sequence (Q9QUQ5 whole entry, looked up): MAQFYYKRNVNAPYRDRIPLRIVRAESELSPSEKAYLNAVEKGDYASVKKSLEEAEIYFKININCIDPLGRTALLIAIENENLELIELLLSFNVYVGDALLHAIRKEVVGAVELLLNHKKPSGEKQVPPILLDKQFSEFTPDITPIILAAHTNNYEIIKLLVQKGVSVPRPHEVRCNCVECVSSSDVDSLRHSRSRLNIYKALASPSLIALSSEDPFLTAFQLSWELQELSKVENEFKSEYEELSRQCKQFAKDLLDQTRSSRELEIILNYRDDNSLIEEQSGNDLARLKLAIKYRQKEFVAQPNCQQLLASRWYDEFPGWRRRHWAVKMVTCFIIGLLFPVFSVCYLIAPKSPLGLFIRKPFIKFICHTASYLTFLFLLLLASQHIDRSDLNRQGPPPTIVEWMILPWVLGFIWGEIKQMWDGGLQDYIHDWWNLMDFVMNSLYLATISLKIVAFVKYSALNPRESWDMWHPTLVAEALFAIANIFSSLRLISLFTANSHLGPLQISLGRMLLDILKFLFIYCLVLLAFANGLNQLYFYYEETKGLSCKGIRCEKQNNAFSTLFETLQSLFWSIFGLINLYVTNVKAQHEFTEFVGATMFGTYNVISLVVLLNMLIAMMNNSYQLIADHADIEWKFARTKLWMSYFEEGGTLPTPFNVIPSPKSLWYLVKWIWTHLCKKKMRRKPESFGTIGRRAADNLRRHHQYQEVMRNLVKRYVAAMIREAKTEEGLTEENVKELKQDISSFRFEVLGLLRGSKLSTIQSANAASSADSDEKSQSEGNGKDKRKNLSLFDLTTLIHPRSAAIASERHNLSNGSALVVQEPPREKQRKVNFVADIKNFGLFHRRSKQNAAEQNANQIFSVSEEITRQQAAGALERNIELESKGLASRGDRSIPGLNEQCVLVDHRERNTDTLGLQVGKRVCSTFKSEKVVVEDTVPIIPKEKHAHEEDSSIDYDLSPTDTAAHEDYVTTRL
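System: stable TRPC4beta/mu-opioid receptor HEK293 cells; Dosing: single-point compound dosing; Measured by: Fluo4 Ca2+ flux fluorescence; Read-out basis: per-well B score of integrated baseline-normalized Fluo4 ratio.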
TRPC4 PAM: positive allosteric modulators of TRPC4, primary screen, cell-based, mouse TRPC4beta, HEK293 mu-opioid, Fluo-4 calcium. Short transient receptor potential channel 4 (Mus musculus), Q9QUQ5. DAMGO EC20, Fluo-4 Ca2+ flux; hits give high values. B-score at 10 µM. hit rate 0.42% among 310,000. AID 2227, 2009;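 active means B-score of calcium response area above 5 SD of library B-scores, with initial fluorescence ratio within 5 SD of library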;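 further: B-score of integrated fluorescence ratio over time as area under calcium response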
TRPC4 agonist: activators of mouse TRPC4 channel, primary screen, Fluo4 calcium, HEK293 TRPC4beta/mu-opioid cells | Fluo4 calcium fluorescence; hits give high values | B-score at 10 µM | hit rate 0.49% among 310,000;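 active means B-score above 5 SD of library B-scores, and initial fluorescence ratio not above library mean plus 5 SD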;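 further: positive B-score marks a calcium rise read as TRPC4 activation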
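System – HEK293 cells stably co-expressing mouse TRPC4beta and mu-opioid receptor · Signal – Fluo4 calcium-sensitive dye fluorescence, kinetic, 1 Hz baseline · Benchmarks – buffer (low) and maximal DAMGO (high) · Read-out – B score of integrated fluorescence ratio per well · Incubation – dye loading 45 min room temperature, 110 s kinetic read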
TRPC6 inhibitor: mouse TRPC6 channel inhibitors, primary screen, cell-based, HEK293, membrane potential dye. Short transient receptor potential channel 6 (Mus musculus), Q61143. ACh-evoked depolarization; hits give low values. B-score at 10 µM. hit rate 1.1% among 310,000. AID 2553, 2010;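 active means B-score under library mean minus 3 SD, initial fluorescence not abnormally high, positive integrated signal ratio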;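 further: B-score derived from integrated fluorescence ratio over the kinetic read; more negative B-score means stronger inhibition of depolarization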
TRPC4 spec 2: second check of whether TRPC6 inhibitors also affect mouse TRPC4. hit rate 42% among 920. shares compounds with TRPC6 inhibitor. HEK293 TRPC4/MOR, membrane potential dye fluorescence; channel activated by saturating DAMGO dose. inhibition, % at 10 µM;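 active means compounds whose fluorescence signal differed from control wells by over 3 SD, either direction, in both duplicate plates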
TRPC4 spec: mouse TRPC4 modulation by TRPC6 hits, confirmation, selectivity assay for TRPC6 inhibitor project, cell-based, HEK293 TRPC4/mu-opioid, membrane potential dye. activity change, negative = inhibition, % at 10 µM. membrane potential fluorescence. hit rate 61% among 920. shares compounds with TRPC6 inhibitor. AID 2777, 2010;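 active means rise or fall in signal beyond 3 SD of buffer-only wells in both replicate plates, either sign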;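 further: integrated kinetic ratio of fluorescence range over baseline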
HEK293 MPD ctr 2-1: nonspecific membrane potential effects, parental HEK293, confirmation, counter-screen for TRPC6 inhibitor project, cell-based, second counter screen | shares compounds with TRPC6 inhibitor | parental HEK293 membrane potential dye fluorescence; maximal acetylcholine challenge after compound addition | signal change vs control, % at 10 µM | hit rate 31% among 920 | AID 2779, 2010;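 active means membrane potential signal moving either way by over 3 SD of the maximum-effect control, in both duplicate plates, meaning non-specific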
HEK293 MPD ctr-1: membrane potential modulation in parental HEK293, confirmation, counter-screen for TRPC6 inhibitor project, cell-based; shares compounds with TRPC6 inhibitor; parental HEK293 membrane potential dye fluorescence; membrane potential signal change, % at 10 µM; hit rate 60% among 920;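 active means membrane potential signal shifting up or down by more than 3 SD of buffer-only wells, on both duplicate plates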
HEK293 MPD ctr-2: parental HEK293 membrane potential modulation, confirmation, counter-screen for TRPC6 modulator project, cell-based. shares compounds with TRPC6 inhibitor. membrane potential dye fluorescence. membrane potential signal change, % at 10 µM. hit rate 51% among 2,400. AID 488924, 2010;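 active means membrane potential signal moves up or down beyond 5 SD from buffer-only wells, on both duplicate plates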
HEK293 MPD ctr 2-2: second counter-screen for TRPC6 modulators: effect in parental HEK293 cells | hit rate 14% among 2,400 | AID 488926 | shares compounds with TRPC6 inhibitor | inhibition, % at 10 µM | membrane potential dye fluorescence; after compound, maximal acetylcholine stimulation;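 active means membrane potential signal drops by more than 5 SD from the mean control signal, in both duplicate plates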;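 further: plate controls were acetylcholine ECmax control wells for no effect and buffer only wells for full effect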
TRPC4/MOR mod: TRPC4 modulation by TRPC6 hit compounds, confirmation, selectivity assay for TRPC6 modulator project, cell-based, HEK293 TRPC4/mu-opioid, membrane potential dye, mouse; membrane potential fluorescence; shares compounds with TRPC6 inhibitor; percent change from control (negative = decrease, positive = increase), % at 10 µM; AID 488927, 2010; hit rate 69% among 2,400;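 active means membrane potential signal moved up or down beyond 5 SD of buffer control wells, in both duplicate plates, actives on both sides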;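 further: plate controls were assay buffer wells for no effect and DAMGO maximal-effect wells for full effect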
TRPC4/MOR inh 2: mouse TRPC4 off-target activity of TRPC6 modulators, second screen; shares compounds with TRPC6 inhibitor; HEK293 TRPC4/mu-opioid, membrane potential dye fluorescence; stimulated with maximal-effect DAMGO; inhibition, % at 10 µM; hit rate 55% among 2,400; AID 488928;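 active means drop in membrane potential signal beyond 5 SD of the control wells in both duplicate plates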;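 further: TRPC4 counter screen for TRPC6 hits run under conditions tuned for TRPC6 not TRPC4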
TRPC6 block conf: mouse TRPC6 channel inhibitors, confirmation, HEK293 cells, membrane potential dye, duplicate. shares compounds with TRPC6 inhibitor. ACh-evoked depolarization. inhibition, % at 10 µM. hit rate 43% among 3,300;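 active means fluorescence ratio falls more than 5 SD below the full-stimulation control mean, in both duplicate runs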;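 further: integrated fluorescence ratio of peak minus minimum over baseline after agonist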
TRPC6 act confirm: mouse TRPC6 channel activators, confirmation, HEK293 cells, membrane potential dye, duplicate | shares compounds with TRPC6 inhibitor | HEK293-TRPC6 membrane potential dye fluorescence, FDSS | activation, % at 10 µM | hit rate 11% among 2,800;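 active means ratio signal rise beyond 5 SD above unstimulated control wells' mean, seen in both duplicate runs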;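 further: plate controls were buffer EC0 wells for no effect and acetylcholine ECmax response for full effect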
Starred values were filed as active, the others as inactive; i = inactive; nt = not tested or not shown. Only some compounds are listed: those with a hit (about 2.3% of all), similar ones and a draw of the others.

SMILES	TRPC6 act	TRPC4 inh	TRPC4 PAM	TRPC4 agonist	TRPC6 inhibitor	HEK293 MPD ctr-2	HEK293 MPD ctr 2-2	TRPC4/MOR mod	TRPC4/MOR inh 2	TRPC6 block conf	TRPC6 act confirm	others
COc1cc(C)ccc1S(=O)(=O)n1nc(C)cc1C	i	i	i	i	i	nt	nt	nt	nt	nt	nt
Cc1ccc(N/C(N)=N/c2nc(C)cc(N3CCCCC3)n2)c(C)c1	i	i	i	i	-8.9*	339%*	i	74%*	66%*	82%*	nt
CC1CCCCC1NC(=O)c1cccc(NC2=NC3CS(=O)(=O)CC3S2)c1 (stereo not given)	i	i	i	i	i	nt	nt	nt	nt	nt	nt
COCc1ccc(CN2CCCC(CCC(=O)NCc3cccc(OC)c3)C2)o1 (stereo not given)	i	i	i	i	i	nt	nt	nt	nt	nt	nt
CN1CCc2c(sc3c2c(=O)n(-c2ccccc2)c2nncn32)C1	i	i	i	i	-5.9*	-101%*	i	-20%*	i	i	i
CC12CNCC(C)(CN(C(c3ccccc3)c3ccccc3)C1)C2	i	i	i	i	-5.6*	182%*	i	76%*	90%*	i	nt
O=c1cc(C(F)(F)F)[nH]c2ccc(OC(F)(F)F)cc12	i	i	i	i	-7.1*	nt	nt	nt	nt	104%*	nt	TRPC4 spec 2=i;TRPC4 spec=23%*;HEK293 MPD ctr 2-1=22%*;HEK293 MPD ctr-1=13%*
COc1ccc(N2CCN(c3cc(C)nc4ccc(OC)cc34)CC2)cc1	i	i	i	i	-5.6*	-228%*	i	-42%*	65%*	62%*	i
Cc1cccc(OCC(O)Cn2c(N3CCCCC3)nc3c2c(=O)n(C)c(=O)n3C)c1 (stereo not given)	i	i	i	i	-6.1*	i	i	8.0%*	i	80%*	nt
Nc1nonc1C(=O)NCCNCc1ccccc1OCc1ccc(F)cc1	i	i	i	i	-6.3*	141%*	i	12%*	86%*	46%*	nt
C=CCC(C(=O)NC(C)c1ccccc1)C(=O)NC(C)c1ccccc1 (stereo not given)	i	i	i	i	i	nt	nt	nt	nt	nt	nt
OCCN1CCN(c2nc(NCc3ccco3)c3ccccc3n2)CC1	i	i	i	i	-6*	-228%*	i	-38%*	57%*	i	i
CCC(NC(=S)NCc1ccc(F)cc1)c1ccccc1 (stereo not given)	i	i	i	i	i	nt	nt	nt	nt	nt	nt
CC(=O)N1CCN(c2nc(CC(C)C)c3c(c2C#N)CCC3)CC1	i	i	i	i	i	nt	nt	nt	nt	nt	nt
CCOc1cccc(-c2c(C(=O)N/N=C/c3ccc(C)o3)nnn2-c2nonc2N)c1	i	i	i	i	i	nt	nt	nt	nt	nt	nt
CC1(C)CC(N=c2cc(-c3ccccc3)oc3ccc(Cl)cc23)CC(C)(C)N1	i	i	i	i	-9.6*	nt	nt	nt	nt	69%*	i	TRPC4 spec 2=42%*;TRPC4 spec=-26%*;HEK293 MPD ctr 2-1=-39%*;HEK293 MPD ctr-1=-328%*
O=C(Oc1ccccc1Cl)c1ccc2c(=O)n3c(nc2c1)CCC3	i	i	i	i	-5.4*	i	i	i	i	i	i
COc1nc(C)nc2c1sc1nc3c(cc12)COC(C)(C)C3	i	i	i	i	-6.4*	i	i	-12%*	i	i	i
Cc1cccc(N(Cc2ccccc2)C(=O)CSC(C)C(=O)Nc2cc(C)on2)c1 (stereo not given)	i	-6*	i	i	i	nt	nt	nt	nt	nt	nt
Cc1ccc2cc(CN(CCN3CCCC3)C(=O)Nc3ccc(F)cc3)c(=O)[nH]c2c1C	i	i	i	i	i	nt	nt	nt	nt	nt	nt
O=S(=O)(NCC1CCCO1)c1ccccc1F (stereo not given)	i	i	i	i	i	nt	nt	nt	nt	nt	nt
Cc1ccsc1/C=N/NC(=O)C1C(=O)NCC1c1ccccc1 (stereo not given)	i	i	i	i	i	nt	nt	nt	nt	nt	nt
Cc1ccc(-c2cn(-c3ccc(SC(F)F)cc3)c3[n+]2CCC3)cc1	i	i	i	i	i	nt	nt	nt	nt	nt	nt
